Data set [1] concerns the target Nucleic Acid. In words: Binding affinity to HIV1 frameshift-stimulating RNA by fluorescence titration. In kind it is nucleic-acid assay, Human immunodeficiency virus 1. Put shortly: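 5′-Cy3-labelled HIV-1 FSS RNA (400 or 500 nM) in 1X PBS pH 7.2 was heated to 65 °C for 4 min, then MgCl2 was added. Compound was titrated in over 100 nM–10 μM, with at least 10 min equilibration per step. Cy3 emission at 564.1 nm was dilution-corrected, and ΔFU was fit to a 1:1 model with ligand depletion to give KD. At least 2 titrations were run.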

Data set [2] has as its target Nucleic Acid. In words: Binding affinity to HIV1 frameshift-stimulating RNA by fluorescence titration in presence of yeast tRNA. In kind it is nucleic-acid assay, Human immunodeficiency virus 1. Put shortly: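 Cy3-labelled HIV-1 FSS RNA was premixed with yeast total tRNA competitor (8 or 16 μM) in 1X PBS pH 7.2 with MgCl2, then titrated with compound. Fluorescence was read at 564.1 nm after at least 10 min equilibration per addition. Dilution-corrected ΔFU was fit to a 1-site ligand-depletion model for KD.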

Data set [3] can be described thus: Dissociation constant Kd of the compound. In kind it is physicochemical.
Data set [4] is described as follows: Cytotoxicity against human fibroblast up to 10 uM. Format: cell-based. As to conditions: in the assay text read “up to 1 mM” for “up to 10 uM”; call rule not given here. Put shortly: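 Human fibroblasts were grown in DMEM with 5% FBS at 37 °C and 5% CO2, seeded at 3.2 × 10^4 cells/well, and grown 48 h to about 80% confluence. Cells were exposed to compound in DMEM for 24 h, with mitomycin C as control. MTT was added for 4 h, formazan was dissolved in isopropanol, and absorbance was read at 600 nm.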

SMILES strings stand for the structures.

Turning to `CCc1nc2cc3c(cc2cc1C(=O)N[C@@H](CSSC[C@H](NC(=O)c1cc2cc4c(cc2nc1CC)OCO4)C(=O)N1CCC[C@H]1C(=O)N[C@@H](Cc1ccccc1)C(=O)NCCCN)C(=O)N1CCC[C@H]1C(=O)N[C@@H](Cc1ccccc1)C(=O)NCCCN)OCO3`, the Kd on Nucleic Acid [1] (read-out: Kd) was found to be 1420 nM.

On to `CCc1nc2ccccc2cc1C(=O)N[C@@H](C/C=C\C[C@H](NC(=O)c1cc2ccccc2nc1CC)C(=O)N1CCC[C@H]1C(=O)N[C@@H](Cc1ccccc1)C(=O)NCCCN)C(=O)N1CCC[C@H]1C(=O)N[C@@H](Cc1ccccc1)C(=O)NCCCN`, for which the Kd on Nucleic Acid [2] (read-out: Kd) stood at 260 nM; in data set [3], 4660 nM; at Nucleic Acid [1] (read-out: Kd), 180 nM. In addition, in data set [4], the Activity result is recorded as “Non-toxic”.

Turning to `Cc1nc2ccccc2cc1C(=O)N[C@@H](CSSC[C@H](NC(=O)c1cc2ccccc2nc1C)C(=O)N1CCC[C@H]1C(=O)N[C@@H](Cc1ccccc1)C(=O)NCCCN)C(=O)N1CCC[C@H]1C(=O)N[C@@H](Cc1ccccc1)C(=O)NCCCN`, at Nucleic Acid [1] (read-out: Kd), the Kd was 430 nM.

With `NCCCNC(=O)[C@H](Cc1ccccc1)NC(=O)[C@@H]1CCCN1C(=O)[C@@H](N)CSSC[C@H](N)C(=O)N1CCC[C@H]1C(=O)N[C@@H](Cc1ccccc1)C(=O)NCCCN`, the Kd entry in the data set on Nucleic Acid [1] is given as “Not Active”.

Regarding `NCCCNC(=O)[C@H](Cc1ccccc1)NC(=O)[C@@H]1CCCN1C(=O)[C@H](CSSC[C@H](NC(=O)c1ccc2c(c1)C(=O)c1ccccc1C2=O)C(=O)N1CCC[C@H]1C(=O)N[C@@H](Cc1ccccc1)C(=O)NCCCN)NC(=O)c1ccc2c(c1)C(=O)c1ccccc1C2=O`, the Kd on Nucleic Acid [1] (read-out: Kd) came to 230 nM.

Consider `C=CC[C@H](NC(=O)c1cc2ccccc2nc1CC)C(=O)N1CCC[C@H]1C(=O)N[C@@H](Cc1ccccc1)C(=O)NCCCN`, for which the Kd entry in the data set with Nucleic Acid [2] was “Not Active”; at Nucleic Acid [1] (read-out: Kd), 470 nM.

In the case of `NC[C@@H]1O[C@H](O[C@H]2[C@@H](O)[C@H](O[C@@H]3[C@@H](O)[C@H](N)C[C@H](N)[C@H]3O[C@H]3O[C@H](CN)[C@@H](O)[C@H](O)[C@H]3N)O[C@@H]2CO)[C@H](N)[C@@H](O)[C@@H]1O` [FRAMYCETIN], the Kd in data set [3] worked out at 2600 nM.

Take `CCc1nc2ccccc2cc1C(=O)N[C@@H](C/C=C/C[C@H](NC(=O)c1cc2ccccc2nc1CC)C(=O)N1CCC[C@H]1C(=O)N[C@@H](Cc1ccccc1)C(=O)NCCCN)C(=O)N1CCC[C@H]1C(=O)N[C@@H](Cc1ccccc1)C(=O)NCCCN`: the figures for the Kd (at Nucleic Acid [2] (read-out: Kd); in data set [3]; at Nucleic Acid [1] (read-out: Kd)) were 390 nM, 11200 nM and 330 nM, respectively.

As for `CCc1nc2ccccc2cc1C(=O)N[C@@H](CCCC[C@H](NC(=O)c1cc2ccccc2nc1CC)C(=O)N1CCC[C@H]1C(=O)N[C@@H](Cc1ccccc1)C(=O)NCCCN)C(=O)N1CCC[C@H]1C(=O)N[C@@H](Cc1ccccc1)C(=O)NCCCN`, the Kd was determined as 1410 nM on Nucleic Acid [2] (read-out: Kd), 12300 nM in data set [3] and 1270 nM at Nucleic Acid [1] (read-out: Kd).

Regarding `CCc1nc2ccccc2cc1C(=O)N[C@@H](CSSC[C@H](NC(=O)c1cc2ccccc2nc1CC)C(=O)N1CCC[C@H]1C(=O)N[C@@H](Cc1ccccc1)C(=O)NCCCN)C(=O)N1CCC[C@H]1C(=O)N[C@@H](Cc1ccccc1)C(=O)NCCCN`, the Kd turned out to be 200 nM at Nucleic Acid [2] (read-out: Kd), 7880 nM in data set [3] and 350 nM at Nucleic Acid [1] (read-out: Kd).

For the compound `NCCCNC(=O)[C@H](Cc1ccccc1)NC(=O)[C@@H]1CCCN1C(=O)[C@H](CSSC[C@H](NC(=O)c1cnc2ccccc2c1)C(=O)N1CCC[C@H]1C(=O)N[C@@H](Cc1ccccc1)C(=O)NCCCN)NC(=O)c1cnc2ccccc2c1`, the Kd on Nucleic Acid [1] (read-out: Kd) was 650 nM.

Turning to `CCc1nc2ccccc2cc1C(=O)O`, the Kd result was “Not Active” in the data set on Nucleic Acid [2] and 290 nM at Nucleic Acid [1] (read-out: Kd).

A word on the Kd: it is the concentration at which binding is half-saturated.
